pIC50, pKi: −log10 of the molar value.
Tests used:
[1] = Permeability from apical side to basolateral side in human Caco2 cells; format: ADME, cell-based; settings: Caco-2, read-out: permeability
[2] = AUC in rat; format: ADME; parameters: concentration or dose not given beside the values; settings: in vivo
[3] = target: Disintegrin and metalloproteinase domain-containing protein 17 (Homo sapiens, UniProt P78536); assay: Inhibition of catalytic domain TACE (unknown origin) by FRET assay
Blood = assay: Antiinflammatory activity in human whole blood assessed as inhibition of LPS-induced TNF-alpha release preincubated for 1 hr followed by LPS addition after 3.5 hrs by ELISA method; format: functional
[4] = Oral bioavailability in monkey at 10 mg/kg; format: ADME, organism-based, Macaca mulatta; settings: rhesus monkey, in vivo
Summary of the method: (§1)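 Oral dosing of rats, dogs and monkeys, with compounds given as Na+ or HCl salts in a 0.4% HPMC formulation. Doses were 10 mg/kg in rat, 2 or 3 mg/kg in dog, and 3 or 10 mg/kg in monkey. Plasma exposure was reported as AUC in µM·h, and oral bioavailability as F%.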

[5] = AUC in rat at 10 mg/kg, po; format: ADME, organism-based; settings: in vivo; summary of the method: as §1
[6] = Clearance in dog at 0.5 mg/kg, iv; format: ADME, organism-based, Canis lupus familiaris; settings: in vivo
[7] = Clearance in rat at 3 mg/kg, iv; format: ADME, organism-based; settings: in vivo
[8] = Oral bioavailability in dog at 3 mg/kg; format: ADME, organism-based, Canis lupus familiaris; settings: in vivo; summary of the method: as §1
[9] = AUC in monkey at 10 mg/kg, po; format: ADME, organism-based, Macaca mulatta; settings: rhesus monkey, in vivo; summary of the method: as §1
[10] = AUC in dog at 3 mg/kg, po; format: ADME, organism-based, Canis lupus familiaris; settings: in vivo; summary of the method: as §1
[11] = Clearance in monkey at 1 mg/kg, iv; format: ADME, organism-based, Macaca mulatta; settings: rhesus monkey, in vivo
[12] = Oral bioavailability in rat at 10 mg/kg; format: ADME, organism-based; settings: in vivo; summary of the method: as §1
[13] = AUC in monkey at 3 mg/kg, po; format: ADME, organism-based, Macaca mulatta; settings: rhesus monkey, in vivo; summary of the method: as §1
[14] = AUC in dog at 2 mg/kg, po; format: ADME, organism-based, Canis lupus familiaris; settings: in vivo; summary of the method: as §1
Matrilysin = target: T1, Matrilysin (Homo sapiens, UniProt P09237); assay: Inhibition of MMP7 (unknown origin)
T1 sequence (P09237 whole entry): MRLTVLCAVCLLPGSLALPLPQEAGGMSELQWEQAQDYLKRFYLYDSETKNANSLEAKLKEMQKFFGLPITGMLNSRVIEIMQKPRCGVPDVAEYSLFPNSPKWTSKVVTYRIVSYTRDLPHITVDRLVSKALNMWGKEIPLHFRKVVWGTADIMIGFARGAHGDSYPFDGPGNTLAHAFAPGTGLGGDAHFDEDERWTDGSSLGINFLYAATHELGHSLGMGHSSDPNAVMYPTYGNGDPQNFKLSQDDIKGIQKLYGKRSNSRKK

[15] = target: 72 kDa type IV collagenase (Homo sapiens, UniProt P08253); assay: Inhibition of MMP2 (unknown origin)
72 kDa type IV collagenase, sequence (P08253 whole entry): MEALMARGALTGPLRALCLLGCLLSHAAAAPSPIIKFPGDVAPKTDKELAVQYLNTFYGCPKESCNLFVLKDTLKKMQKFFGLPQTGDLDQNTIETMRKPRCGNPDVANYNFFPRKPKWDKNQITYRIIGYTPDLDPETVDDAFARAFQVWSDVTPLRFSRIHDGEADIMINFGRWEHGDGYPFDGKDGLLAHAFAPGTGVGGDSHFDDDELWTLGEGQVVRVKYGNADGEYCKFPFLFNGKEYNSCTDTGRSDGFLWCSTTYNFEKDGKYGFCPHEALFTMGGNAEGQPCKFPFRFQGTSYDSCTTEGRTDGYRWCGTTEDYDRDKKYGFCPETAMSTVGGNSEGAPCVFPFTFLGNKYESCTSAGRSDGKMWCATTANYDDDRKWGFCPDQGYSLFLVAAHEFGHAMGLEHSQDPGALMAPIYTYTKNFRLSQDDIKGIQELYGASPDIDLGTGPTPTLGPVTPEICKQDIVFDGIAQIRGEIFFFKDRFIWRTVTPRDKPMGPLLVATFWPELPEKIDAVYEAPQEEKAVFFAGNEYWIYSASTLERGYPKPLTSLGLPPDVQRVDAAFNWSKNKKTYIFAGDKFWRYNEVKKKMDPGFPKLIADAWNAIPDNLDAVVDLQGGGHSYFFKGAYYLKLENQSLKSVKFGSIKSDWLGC

Collagenase 3 = Collagenase 3 (Homo sapiens, UniProt P45452); assay: Inhibition of MMP13 (unknown origin)
[16] = target: Matrix metalloproteinase-9 (Homo sapiens, UniProt P14780); assay: Inhibition of MMP9 (unknown origin)
Matrix metalloproteinase-9, sequence (P14780 whole entry): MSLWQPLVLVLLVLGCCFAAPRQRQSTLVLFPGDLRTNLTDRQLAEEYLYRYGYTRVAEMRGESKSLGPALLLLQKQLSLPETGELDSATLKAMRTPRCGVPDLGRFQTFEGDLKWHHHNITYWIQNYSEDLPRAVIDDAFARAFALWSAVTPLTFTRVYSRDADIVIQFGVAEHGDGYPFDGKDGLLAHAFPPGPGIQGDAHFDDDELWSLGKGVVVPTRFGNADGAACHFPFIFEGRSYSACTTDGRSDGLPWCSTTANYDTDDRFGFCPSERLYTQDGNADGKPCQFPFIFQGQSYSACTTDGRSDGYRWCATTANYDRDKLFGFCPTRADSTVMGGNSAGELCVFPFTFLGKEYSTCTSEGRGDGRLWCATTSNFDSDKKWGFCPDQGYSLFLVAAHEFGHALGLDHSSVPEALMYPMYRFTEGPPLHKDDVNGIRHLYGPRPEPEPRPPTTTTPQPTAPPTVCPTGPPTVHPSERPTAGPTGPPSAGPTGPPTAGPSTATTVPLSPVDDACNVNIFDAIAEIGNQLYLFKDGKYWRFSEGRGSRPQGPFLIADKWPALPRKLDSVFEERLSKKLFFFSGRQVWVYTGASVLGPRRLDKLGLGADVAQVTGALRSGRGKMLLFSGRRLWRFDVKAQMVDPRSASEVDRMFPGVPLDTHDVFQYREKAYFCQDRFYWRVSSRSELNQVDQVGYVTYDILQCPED

[17] = target: Matrix metalloproteinase-14 (Homo sapiens, UniProt P50281); assay: Inhibition of MMP14 (unknown origin)
[18] = Oral bioavailability in monkey at 3 mg/kg; format: ADME, organism-based, Macaca mulatta; settings: rhesus monkey, in vivo; summary of the method: as §1
[19] = target: T2, Disintegrin and metalloproteinase domain-containing protein 10 (Homo sapiens, UniProt O14672); assay: Inhibition of ADAM10 (unknown origin)
T2 sequence (O14672 whole entry): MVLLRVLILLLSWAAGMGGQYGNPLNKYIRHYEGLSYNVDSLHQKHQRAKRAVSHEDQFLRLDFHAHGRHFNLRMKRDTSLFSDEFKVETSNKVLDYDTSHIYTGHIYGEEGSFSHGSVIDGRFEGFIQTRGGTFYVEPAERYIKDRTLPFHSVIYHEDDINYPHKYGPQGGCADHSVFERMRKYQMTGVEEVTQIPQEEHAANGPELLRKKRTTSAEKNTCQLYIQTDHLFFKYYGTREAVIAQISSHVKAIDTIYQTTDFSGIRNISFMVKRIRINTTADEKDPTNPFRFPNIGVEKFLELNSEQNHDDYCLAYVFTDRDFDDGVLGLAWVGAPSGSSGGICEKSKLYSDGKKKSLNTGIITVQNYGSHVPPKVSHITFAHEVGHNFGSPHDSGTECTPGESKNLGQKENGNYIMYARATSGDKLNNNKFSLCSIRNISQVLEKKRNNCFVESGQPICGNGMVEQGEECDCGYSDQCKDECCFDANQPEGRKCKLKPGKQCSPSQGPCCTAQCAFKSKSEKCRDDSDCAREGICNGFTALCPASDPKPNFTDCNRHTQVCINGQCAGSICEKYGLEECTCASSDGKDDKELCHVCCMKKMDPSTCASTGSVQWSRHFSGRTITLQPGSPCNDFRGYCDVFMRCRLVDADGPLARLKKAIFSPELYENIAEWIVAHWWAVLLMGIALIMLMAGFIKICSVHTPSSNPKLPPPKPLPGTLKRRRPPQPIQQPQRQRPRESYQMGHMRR

Stromelysin-1 = Stromelysin-1 (Homo sapiens, UniProt P08254); assay: Inhibition of MMP3 (unknown origin)
Stromelysin-1, sequence (P08254 whole entry): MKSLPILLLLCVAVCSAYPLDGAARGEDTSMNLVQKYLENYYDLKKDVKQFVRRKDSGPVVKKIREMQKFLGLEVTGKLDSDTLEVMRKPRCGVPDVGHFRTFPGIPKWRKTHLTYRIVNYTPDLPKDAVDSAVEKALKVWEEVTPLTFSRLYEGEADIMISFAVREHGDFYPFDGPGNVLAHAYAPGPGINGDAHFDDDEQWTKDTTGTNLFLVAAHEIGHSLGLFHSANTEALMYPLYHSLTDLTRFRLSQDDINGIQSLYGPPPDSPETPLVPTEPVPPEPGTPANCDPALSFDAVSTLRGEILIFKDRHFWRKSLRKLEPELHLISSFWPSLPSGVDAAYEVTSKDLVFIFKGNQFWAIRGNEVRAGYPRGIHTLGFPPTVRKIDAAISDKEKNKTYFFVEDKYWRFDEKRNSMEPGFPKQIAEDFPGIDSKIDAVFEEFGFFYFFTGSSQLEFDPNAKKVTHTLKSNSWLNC

Interstitial collagenase = target: T3, Interstitial collagenase (Homo sapiens, UniProt P03956); assay: Inhibition of MMP1 (unknown origin)
T3 sequence (P03956 whole entry): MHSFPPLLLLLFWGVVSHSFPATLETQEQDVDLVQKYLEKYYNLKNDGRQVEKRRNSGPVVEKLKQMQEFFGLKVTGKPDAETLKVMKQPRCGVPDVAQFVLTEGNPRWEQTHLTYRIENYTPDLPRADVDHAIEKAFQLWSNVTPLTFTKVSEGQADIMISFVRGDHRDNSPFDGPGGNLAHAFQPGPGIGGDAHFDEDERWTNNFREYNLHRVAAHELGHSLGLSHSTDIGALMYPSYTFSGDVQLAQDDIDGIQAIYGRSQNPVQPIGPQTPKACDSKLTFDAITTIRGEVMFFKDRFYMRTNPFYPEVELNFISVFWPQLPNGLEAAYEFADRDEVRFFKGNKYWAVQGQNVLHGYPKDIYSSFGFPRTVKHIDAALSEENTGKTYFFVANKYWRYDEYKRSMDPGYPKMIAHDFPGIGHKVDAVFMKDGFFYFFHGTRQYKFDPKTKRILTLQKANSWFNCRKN

Disintegrin and metalloproteinase domain-containing protein 17, sequence (P78536 whole entry, the tested form may be a part): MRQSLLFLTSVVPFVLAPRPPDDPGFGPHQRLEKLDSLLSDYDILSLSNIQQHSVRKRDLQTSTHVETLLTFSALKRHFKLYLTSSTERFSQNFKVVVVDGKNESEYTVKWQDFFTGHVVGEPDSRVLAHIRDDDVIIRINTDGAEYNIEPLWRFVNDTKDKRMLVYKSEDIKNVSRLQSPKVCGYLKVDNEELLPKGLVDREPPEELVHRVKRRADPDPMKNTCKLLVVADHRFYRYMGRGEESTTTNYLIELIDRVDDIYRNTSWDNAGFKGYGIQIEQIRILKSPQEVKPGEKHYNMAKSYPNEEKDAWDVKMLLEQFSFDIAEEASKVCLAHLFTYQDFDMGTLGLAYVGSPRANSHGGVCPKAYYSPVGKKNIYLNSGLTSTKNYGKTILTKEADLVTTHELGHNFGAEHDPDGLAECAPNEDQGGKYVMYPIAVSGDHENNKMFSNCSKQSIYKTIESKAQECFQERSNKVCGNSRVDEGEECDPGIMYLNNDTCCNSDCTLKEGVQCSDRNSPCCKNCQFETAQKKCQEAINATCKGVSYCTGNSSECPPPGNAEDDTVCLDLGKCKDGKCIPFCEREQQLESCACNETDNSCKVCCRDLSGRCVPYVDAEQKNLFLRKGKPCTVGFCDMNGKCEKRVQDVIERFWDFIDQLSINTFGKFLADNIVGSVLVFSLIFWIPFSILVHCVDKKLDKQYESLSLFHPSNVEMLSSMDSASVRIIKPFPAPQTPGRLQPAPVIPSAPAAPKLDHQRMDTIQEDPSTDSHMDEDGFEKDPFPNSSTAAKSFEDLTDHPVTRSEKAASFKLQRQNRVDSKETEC

| SMILES | AUC [2] [µM·h] | pKi [3] | pIC50 (Blood) | also measured |
| --- | --- | --- | --- | --- |
| COc1ccc2c(c1)C(=O)N(C[C@@]1(C#Cc3cccnc3)NC(=O)NC1=O)C2 |  |  |  | Papp A→B [1]: 1.6 ×10⁻⁶ cm/s |
| COc1ccc2c(c1)C(=O)N(C[C@@]1(c3cc4nc(N(c5cn[nH]c5)C5CCN(C)CC5)ccc4o3)NC(=O)NC1=O)C2 | 0.06 | 9.00 |  | Papp A→B [1]: 0.1 ×10⁻⁶ cm/s |
| COc1ccc2c(c1)C(=O)N(C[C@@]1(c3cc4cnc(C)cc4o3)NC(=O)NC1=O)C2 | 19.1 | 9.40 | 6.46 | Papp A→B [1]: 2.05 ×10⁻⁶ cm/s |
| COc1ccc2c(c1)C(=O)N(C[C@@]1(c3cc4ncccc4o3)NC(=O)NC1=O)C2 | 27 | 9.30 | 6.54 | bioavailability [4]: 46%; AUC [5]: 10 µM·h; clearance [6]: 3 mL/min/kg; clearance [7]: 15 mL/min/kg; bioavailability [8]: 82%; AUC [9]: 22 µM·h; AUC [10]: 41 µM·h; Papp A→B [1]: 1.2 ×10⁻⁶ cm/s; clearance [11]: 11 mL/min/kg; bioavailability [12]: 35% |
| COc1ccc2c(c1)C(=O)N(C[C@@]1(c3cc4cncc(N)c4o3)NC(=O)NC1=O)C2 | 0.1 | 9.40 | 6.51 |  |
| COc1ccc2c(c1)C(=O)N(C[C@@]1(c3cc4cccnc4o3)NC(=O)NC1=O)C2 | 34 | 9.15 | 6.23 |  |
| COc1ccc2c(c1)C(=O)N(C[C@@]1(c3cc4cnc(C(F)(F)F)cc4o3)NC(=O)NC1=O)C2 | 19.3 | 9.30 | 5.79 |  |
| COc1ccc2c(c1F)C(=O)N(C[C@@]1(c3cc4nc(N5CCC(N(C)C)CC5)ccc4o3)NC(=O)NC1=O)C2 | 0.04 |  | 7.12 |  |
| COc1ccc2c(c1)C(=O)N(C[C@@]1(c3cn4ccccc4n3)NC(=O)NC1=O)C2 |  | 8.85 | 5.83 |  |
| COc1ccc2c(c1F)C(=O)N(C[C@@]1(c3cc4cnc(C)cc4o3)NC(=O)NC1=O)C2 | 26.3 | 9.40 | 6.68 | AUC [13]: 1.5 µM·h; AUC [14]: 13.5 µM·h; AUC [5]: 13.4 µM·h; bioavailability [12]: 11% |
| COc1ccc2c(c1)C(=O)N(C[C@@]1(c3cc4ncccc4[nH]3)NC(=O)NC1=O)C2 |  | 8.44 | 5.53 |  |
| COc1ccc2c(c1)C(=O)N(C[C@@]1(c3cc4c(C)nc(C)cc4o3)NC(=O)NC1=O)C2 | 4.2 | 9.30 | 6.17 |  |
| COc1ccc2c(c1)C(=O)N(C[C@@]1(c3cc4nc(-n5cccn5)ccc4o3)NC(=O)NC1=O)C2 | 21 | 9.40 | 5.86 |  |
| COc1ccc2c(c1)C(=O)N(C[C@@]1(c3cc4c(C#N)nccc4o3)NC(=O)NC1=O)C2 | 0.5 | 9.15 | 5.91 |  |
| COc1ccc2c(c1)C(=O)N(C[C@@]1(c3cc4cncnc4o3)NC(=O)NC1=O)C2 | 2.2 | 8.80 | 6.11 |  |
| CNC(=O)c1cnc2cc([C@]3(CN4Cc5ccc(OC)cc5C4=O)NC(=O)NC3=O)oc2c1 |  | 9.05 |  |  |
| COc1ccc2c(c1)C(=O)N(C[C@@]1(c3cc4c(-c5cn[nH]c5)nccc4o3)NC(=O)NC1=O)C2 |  | 9.70 | 6.82 |  |

| SMILES | AUC [2] [µM·h] | pKi [3] | pIC50 (Blood) | also measured |
| --- | --- | --- | --- | --- |
| COc1ccc2c(c1)C(=O)N(C[C@@]1(c3cc4nc(N)ccc4o3)NC(=O)NC1=O)C2 | 0.4 | 9.30 | 6.73 |  |
| COc1ccc2c(c1)C(=O)N(C[C@@]1(c3cc4cnc(N5CCNC5=O)cc4o3)NC(=O)NC1=O)C2 | 1.2 | 8.74 | 6.68 |  |
| COc1ccc2c(c1)C(=O)N(C[C@@]1(c3cc4nc(N(c5cn[nH]c5)C5CCNCC5)ccc4o3)NC(=O)NC1=O)C2 |  | 9.40 | 7.03 | Papp A→B [1]: 0.22 ×10⁻⁶ cm/s |
| COc1ccc2c(c1)C(=O)N(C[C@@]1(c3cc4cncc(C)c4o3)NC(=O)NC1=O)C2 | 8.7 | 9.30 | 6.12 |  |
| COc1ccc2c(c1)C(=O)N(C[C@@]1(c3cc4ccccc4o3)NC(=O)NC1=O)C2 | 0.2 | 9.52 | 5.64 |  |
| COc1ccc2c(c1F)C(=O)N(C[C@@]1(c3cc4nc(N5CC(=O)NC5=O)c(F)cc4o3)NC(=O)NC1=O)C2 | 3.2 | 9.40 |  |  |
| COc1ccc2c(c1)C(=O)N(C[C@@]1(c3cn4ccsc4n3)NC(=O)NC1=O)C2 | 2.2 | 8.89 | 6.27 |  |
| COc1ccc2c(c1)C(=O)N(C[C@@]1(c3cc4cnccc4o3)NC(=O)NC1=O)C2 | 13 | 9.15 | 6.57 | AUC [13]: 10 µM·h; pIC50 (Matrilysin): < 4.40; AUC [5]: 11 µM·h; pIC50 [15]: 6.27; clearance [6]: 3 mL/min/kg; pIC50 (Collagenase 3): 6.16; pIC50 [16]: 5.75; clearance [7]: 23 mL/min/kg; pIC50 [17]: 6.62; bioavailability [18]: 19%; bioavailability [8]: 98%; pKi [19]: 6.84; AUC [10]: 52 µM·h; pIC50 (Stromelysin-1): 5.26; Papp A→B [1]: 1.5 ×10⁻⁶ cm/s; pIC50 (Interstitial collagenase): 5.33; clearance [11]: 7 mL/min/kg; bioavailability [12]: 58% |
| COc1ccc2c(c1)C(=O)N(C[C@@]1(c3cc4cncc(F)c4o3)NC(=O)NC1=O)C2 | 2.7 | 8.70 | 5.96 |  |
| COc1ccc2c(c1)C(=O)N(C[C@@]1(c3cn4cccnc4n3)NC(=O)NC1=O)C2 | 3.2 | 8.72 | 6.15 |  |
| COc1ccc2c(c1)C(=O)N(C[C@@]1(c3cc4c(O)nccc4o3)NC(=O)NC1=O)C2 |  | 9.70 | 6.60 |  |
| COc1ccc2c(c1F)C(=O)N(C[C@@]1(c3cc4nc(N5CCNC(=O)C5)ccc4o3)NC(=O)NC1=O)C2 | 0.1 | 9.22 |  |  |
| COc1ccc2c(c1F)C(=O)N(C[C@@]1(c3cc4nc(C)c(-c5ccc(N)nc5)cc4o3)NC(=O)NC1=O)C2 |  |  | 6.51 |  |
| COc1ccc2c(c1)C(=O)N(C[C@@]1(c3cc4c(N5CCNCC5)nccc4o3)NC(=O)NC1=O)C2 |  | 8.60 | 6.64 |  |
| COc1ccc2c(c1)C(=O)N(C[C@@]1(c3cc4nc(-c5cn[nH]c5)ccc4o3)NC(=O)NC1=O)C2 | 0.1 | 9.30 | 7.00 |  |
| COc1ccc2c(c1)C(=O)N(C[C@@]1(c3cc4c(C(F)(F)F)nccc4o3)NC(=O)NC1=O)C2 |  | 9.40 | 5.97 |  |

— ChEMBL document CHEMBL4020802, “Fused bi-heteroaryl substituted hydantoin compounds as TACE inhibitors” (Bioorg Med Chem Lett, 2017)
